According to ChEMBL document CHEMBL3621107, “Ring fusion strategy for synthesis and lead optimization of sulfur-substituted anthra[1,2-c][1,2,5]thiadiazole-6,11-dione derivatives as promising scaffold of antitumor agents” (Eur J Med Chem, 2015):
pIC50: −log10 of the molar value.

Key:
[1] = system: KM12; test: Cytotoxicity against human KM12 cells assessed as cell growth at 10 uM after 48 hrs by SRB assay relative to control; format: functional; details: KM12, 48 h, read-out: Activity
In short: (§1)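 First-stage NCI-60 screen by the NCI Developmental Therapeutics Program. Each compound was tested once at a single concentration of 10 μM against the 60-cell-line panel. Growth percentage was reported for each cell line.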

[2] = system: UO-31; test: Cytotoxicity against human UO31 cells assessed as cell growth at 10 uM after 48 hrs by SRB assay relative to control; format: functional; details: UO-31, 48 h, read-out: Activity
In short: (§2)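 NCI-60 one-dose screen run by NCI DTP: each cell line exposed to a single 10 µM dose, and percentage growth recorded against untreated growth.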

[3] = system: NCI-H522; test: Cytotoxicity against human NCI-H522 cells assessed as cell growth at 10 uM after 48 hrs by SRB assay relative to control; format: functional; details: NCI-H522, 48 h, read-out: Activity
In short: (§3)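 First-stage NCI DTP one-dose screen against the 60 human tumour cell line panel. Compounds were tested at a single 10 μM level, and results are given as growth percentage.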

[4] = system: SK-MEL-28; test: Cytotoxicity against human SK-MEL-28 cells assessed as cell growth at 10 uM after 48 hrs by SRB assay relative to control; format: functional; details: SK-MEL-28, 48 h, read-out: Activity; in short: as §3
[5] = system: K562; test: Cytotoxicity against human K562 cells assessed as cell growth at 10 uM after 48 hrs by SRB assay relative to control; format: functional; details: K562, 48 h, read-out: Activity; in short: as §1
[6] = system: HCT-116; test: Cytotoxicity against human HCT116 cells assessed as cell growth at 10 uM after 48 hrs by SRB assay relative to control; format: functional; details: HCT-116, 48 h, read-out: Activity; in short: as §1
[7] = system: NCI-H226; test: Cytotoxicity against human NCI-H226 cells assessed as cell growth at 10 uM after 48 hrs by SRB assay relative to control; format: functional; details: NCI-H226, 48 h, read-out: Activity; in short: as §3
[8] = system: BT-549; test: Cytotoxicity against human BT549 cells assessed as cell growth at 10 uM after 48 hrs by SRB assay relative to control; format: functional; details: BT-549, 48 h, read-out: Activity; in short: as §1
[9] = system: A498; test: Cytotoxicity against human A498 cells assessed as cell growth at 10 uM after 48 hrs by SRB assay relative to control; format: functional; details: A498, 48 h, read-out: Activity; in short: as §1
[10] = system: PC-3; test: Cytotoxicity against human PC3 cells after 48 hrs by SRB assay; format: functional, cell-based; details: PC-3, 48 h
In short: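 Second-stage NCI-60 panel run by the NCI Developmental Therapeutics Program, covering nine tumour subpanels. Five concentrations were tested: 0.01, 0.1, 1, 10 and 100 μM. Percentage growth at each level was plotted against log10 drug concentration. GI50, TGI and LC50 were read from these dose-response curves. Subpanel MID values were divided into the full-panel MID to give selectivity ratios.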

[11] = system: MCF7; test: Cytotoxicity against human MCF7 cells assessed as cell growth at 10 uM after 48 hrs by SRB assay relative to control; format: functional; details: MCF7, 48 h, read-out: Activity; in short: as §1
[12] = system: PC-3; test: Cytotoxicity against human PC3 cells assessed as cell growth at 10 uM after 48 hrs by SRB assay relative to control; format: functional; details: PC-3, 48 h, read-out: Activity; in short: as §3
[13] = system: HOP-62; test: Cytotoxicity against human HOP62 cells assessed as cell growth at 10 uM after 48 hrs by SRB assay relative to control; format: functional; details: HOP-62, 48 h, read-out: Activity; in short: as §1
[14] = system: U-251; test: Cytotoxicity against human U251 cells assessed as cell growth at 10 uM after 48 hrs by SRB assay relative to control; format: functional; details: U-251, 48 h, read-out: Activity; in short: as §2
[15] = system: A549; test: Cytotoxicity against human A549 cells assessed as cell growth at 10 uM after 48 hrs by SRB assay relative to control; format: functional; details: A549, 48 h, read-out: Activity; in short: as §1
[16] = system: M14; test: Cytotoxicity against human M14 cells assessed as cell growth at 10 uM after 48 hrs by SRB assay relative to control; format: functional; details: M14, 48 h, read-out: Activity; in short: as §1
[17] = system: SN12C; test: Cytotoxicity against human SN12C cells assessed as cell growth at 10 uM after 48 hrs by SRB assay relative to control; format: functional; details: read-out: Activity; in short: as §3
[18] = system: SK-OV-3; test: Cytotoxicity against human SKOV3 cells assessed as cell growth at 10 uM after 48 hrs by SRB assay relative to control; format: functional; details: SK-OV-3, 48 h, read-out: Activity; in short: as §3
[19] = system: OVCAR-8; test: Cytotoxicity against human OVCAR8 cells assessed as cell growth at 10 uM after 48 hrs by SRB assay relative to control; format: functional; details: OVCAR-8, 48 h, read-out: Activity; in short: as §3
[20] = system: SR; test: Cytotoxicity against human SR cells assessed as cell growth at 10 uM after 48 hrs by SRB assay relative to control; format: functional; details: read-out: Activity; in short: as §2
[21] = system: SNB-19; test: Cytotoxicity against human SNB19 cells assessed as cell growth at 10 uM after 48 hrs by SRB assay relative to control; format: functional; details: SNB-19, 48 h, read-out: Activity; in short: as §2
[22] = system: DU-145; test: Cytotoxicity against human DU145 cells after 72 hrs by MTT assay; format: functional, cell-based; details: DU-145, 72 h
In short: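 DU-145 cells grown in RPMI-1640 with 5% heat-inactivated fetal calf serum at 37 °C, 5% CO2. About 2×10^3 cells per well were seeded and incubated for 24 h. Compounds were dissolved in DMSO freshly and diluted into medium (vehicle 0.1% DMSO), then cells were exposed for 72 h. MTT was added for 3 h at 37 °C and absorbance read at 570 nm.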

[23] = system: DU-145; test: Cytotoxicity against human DU145 cells assessed as cell growth at 10 uM after 48 hrs by SRB assay relative to control; format: functional; details: DU-145, 48 h, read-out: Activity; in short: as §1
[24] = system: NCI-H23; test: Cytotoxicity against human NCI-H23 cells assessed as cell growth at 10 uM after 48 hrs by SRB assay relative to control; format: functional; details: NCI-H23, 48 h, read-out: Activity; in short: as §3
[25] = system: SF-539; test: Cytotoxicity against human SF539 cells assessed as cell growth at 10 uM after 48 hrs by SRB assay relative to control; format: functional; details: SF-539, 48 h, read-out: Activity; in short: as §3
[26] = system: UACC-257; test: Cytotoxicity against human UACC257 cells assessed as cell growth at 10 uM after 48 hrs by SRB assay relative to control; format: functional; details: UACC-257, 48 h, read-out: Activity; in short: as §2
[27] = system: RPMI-8226; test: Cytotoxicity against human RPMI8226 cells assessed as cell growth at 10 uM after 48 hrs by SRB assay relative to control; format: functional; details: RPMI-8226, 48 h, read-out: Activity; in short: as §3
[28] = system: HCC 2998; test: Cytotoxicity against human HCC2998 cells assessed as cell growth at 10 uM after 48 hrs by SRB assay relative to control; format: functional; details: HCC 2998, 48 h, read-out: Activity; in short: as §1
[29] = system: HOP-92; test: Cytotoxicity against human HOP92 cells assessed as cell growth at 10 uM after 48 hrs by SRB assay relative to control; format: functional; details: HOP-92, 48 h, read-out: Activity; in short: as §1
[30] = system: MDA-MB-435; test: Cytotoxicity against human MDA-MB-435 cells assessed as cell growth at 10 uM after 48 hrs by SRB assay relative to control; format: functional; details: MDA-MB-435, 48 h, read-out: Activity; in short: as §3

Row | SMILES | growth at 10 µM [1] [%] | growth at 10 µM [2] [%] | growth at 10 µM [3] [%] | growth at 10 µM [4] [%] | growth at 10 µM [5] [%] | growth at 10 µM [6] [%] | growth at 10 µM [7] [%] | growth at 10 µM [8] [%] | growth at 10 µM [9] [%] | pIC50 [10] | growth at 10 µM [11] [%] | growth at 10 µM [12] [%] | growth at 10 µM [13] [%] | growth at 10 µM [14] [%] | growth at 10 µM [15] [%] | growth at 10 µM [16] [%] | growth at 10 µM [17] [%] | growth at 10 µM [18] [%] | growth at 10 µM [19] [%] | growth at 10 µM [20] [%] | further results
1 | O=C1c2ccccc2C(=O)c2c1cc(Cl)c1nsnc21 | 95.9 | 80.2 | 89.5 | 132 | 2.44 | 48.1 | 100 | 102 | 93.8 | 4.87 | 65.4 | 23.5 | 75.8 | 29.2 | 103 | 103 | 71.9 | 109 | -4.57 | -23.9 | growth at 10 µM [21]: 106%; pIC50 [22]: 5.18; growth at 10 µM [23]: 97%; growth at 10 µM [24]: 75%; growth at 10 µM [25]: 109%; growth at 10 µM [26]: 76.1%; growth at 10 µM [27]: 27.8%; growth at 10 µM [28]: 106%; growth at 10 µM [29]: -52.2%
2 | O=C1c2ccccc2C(=O)c2c1cc(Sc1ccc(F)cc1F)c1nsnc21 | 51.8 | 70.3 | 61.1 | 79.5 | -21.1 | -63.1 | 88.8 | 66.4 | 50.8 | 4.83 | 6.58 | -9.72 | 58.5 | 34.5 | 112 | 53.8 | 9.12 | 92.6 | 0.32 | 0.2 | growth at 10 µM [30]: -85.3%; growth at 10 µM [21]: 87.3%; pIC50 [22]: 5.04; growth at 10 µM [23]: 41.3%; growth at 10 µM [24]: 9.53%; growth at 10 µM [25]: 58.8%; growth at 10 µM [26]: 43.9%; growth at 10 µM [27]: 6.29%; growth at 10 µM [28]: 107%; growth at 10 µM [29]: -18.4%
3 | Cc1ccccc1Sc1cc2c(c3nsnc13)C(=O)c1ccccc1C2=O | 103 | 62.1 | 74.8 | 106 | 32.3 | 92.2 | 95.7 | 95.3 | 85.5 | < 4.82 | 66.1 | 73.3 | 59.5 | 62.4 | 105 | 94.2 | 86 | 93.8 | 76.3 | 23 | growth at 10 µM [30]: 80.6%; growth at 10 µM [21]: 104%; pIC50 [22]: < 4.82; growth at 10 µM [23]: 102%; growth at 10 µM [24]: 53.2%; growth at 10 µM [25]: 78%; growth at 10 µM [26]: 87.3%; growth at 10 µM [27]: 48.6%; growth at 10 µM [28]: 124%; growth at 10 µM [29]: 89.9%
4 | O=C1c2ccccc2C(=O)c2c1cc(SCc1ccccc1)c1nsnc21 | 103 | 73.8 | 78.9 | 95 | 10.5 | 53.1 | 101 | 96.2 | 88.6 | < 4.82 | 56.4 | 38.4 | 83.7 | 30.5 | 102 | 86.5 | 66.1 | 80.3 | 6.01 | 1.25 | growth at 10 µM [30]: -48.3%; growth at 10 µM [21]: 94.3%; pIC50 [22]: 5.20; growth at 10 µM [23]: 82.2%; growth at 10 µM [24]: 55.3%; growth at 10 µM [25]: 68.3%; growth at 10 µM [26]: 58.9%; growth at 10 µM [27]: 43.2%; growth at 10 µM [28]: 115%; growth at 10 µM [29]: -14.4%
5 | COc1ccc(Sc2cc3c(c4nsnc24)C(=O)c2ccccc2C3=O)cc1 | 101 | 68.3 | 95.7 | 116 | 92 | 94.6 | 79.5 | 92.9 | 84.8 | < 4.82 | 93.8 | 82.8 | 95.2 | 103 | 103 | 92.9 | 107 | 106 | 99.5 | 102 | growth at 10 µM [30]: 119%; growth at 10 µM [21]: 114%; pIC50 [22]: 5.08; growth at 10 µM [23]: 112%; growth at 10 µM [24]: 89.1%; growth at 10 µM [25]: 93.5%; growth at 10 µM [26]: 118%; growth at 10 µM [27]: 101%; growth at 10 µM [28]: 107%; growth at 10 µM [29]: 91.4%
6 | Cc1ccc(Sc2cc3c(c4nsnc24)C(=O)c2ccccc2C3=O)c(C)c1 | 96.4 | 65.7 | 96.8 | 119 | 68 | 94.5 | 1.5 | 94.5 | 84.4 | < 4.82 | 79.8 | 76.1 | 79.3 | 105 | 110 | 101 | 98.7 | 110 | 105 | 70.3 | growth at 10 µM [30]: 106%; growth at 10 µM [21]: 102%; pIC50 [22]: 4.80; growth at 10 µM [23]: 110%; growth at 10 µM [24]: 89.4%; growth at 10 µM [25]: 100%; growth at 10 µM [26]: 122%; growth at 10 µM [27]: 85.1%; growth at 10 µM [28]: 121%; growth at 10 µM [29]: 97.8%
